The target in series [1] is T1, 3-hydroxy-3-methylglutaryl-coenzyme A reductase (Homo sapiens, UniProt P04035).
T1 sequence (P04035 whole entry): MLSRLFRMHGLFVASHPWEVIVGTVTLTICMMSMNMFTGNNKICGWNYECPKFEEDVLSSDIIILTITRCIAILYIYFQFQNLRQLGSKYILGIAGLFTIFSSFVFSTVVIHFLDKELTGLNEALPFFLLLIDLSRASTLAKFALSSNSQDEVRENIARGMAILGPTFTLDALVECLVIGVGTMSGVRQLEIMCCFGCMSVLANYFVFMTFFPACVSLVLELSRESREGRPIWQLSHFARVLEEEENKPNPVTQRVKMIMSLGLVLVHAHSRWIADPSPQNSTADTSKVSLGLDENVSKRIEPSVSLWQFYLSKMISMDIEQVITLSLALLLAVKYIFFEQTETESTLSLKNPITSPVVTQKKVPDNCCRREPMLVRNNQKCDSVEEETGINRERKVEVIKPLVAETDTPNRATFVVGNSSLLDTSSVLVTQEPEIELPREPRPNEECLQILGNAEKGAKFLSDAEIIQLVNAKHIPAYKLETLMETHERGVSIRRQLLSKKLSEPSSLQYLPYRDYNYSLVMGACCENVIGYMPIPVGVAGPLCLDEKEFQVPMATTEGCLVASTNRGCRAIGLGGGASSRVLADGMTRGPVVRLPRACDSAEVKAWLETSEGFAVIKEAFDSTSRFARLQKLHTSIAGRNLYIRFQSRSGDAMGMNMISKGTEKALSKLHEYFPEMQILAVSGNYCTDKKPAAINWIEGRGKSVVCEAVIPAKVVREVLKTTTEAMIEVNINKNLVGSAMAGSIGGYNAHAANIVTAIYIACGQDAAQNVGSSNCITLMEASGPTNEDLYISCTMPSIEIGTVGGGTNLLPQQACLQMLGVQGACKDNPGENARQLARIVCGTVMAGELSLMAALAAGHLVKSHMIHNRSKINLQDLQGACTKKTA
The series is described as follows: (§1) Induction of degradation of Flag-tagged human HMGCR-dCat-ELuc membrane domain (1 to 499 residues) expressed in HEK293 cells assessed as reduction in HMGCR-dCat-Eluc protein level after 4 hrs by luciferase reporter assay. It counts as cell-based. A digest of the protocol:
(§2)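 HEK293 cells stably expressing HMGCR-dCat-ELuc (FLAG-tagged membrane domain, residues 1-499, emerald luciferase) in DMEM/10% FBS. Compound treatment 4 h, then remaining fusion quantified by luciferase luminescence. Normalized to 0.1% DMSO vehicle as % of control. EC50 given as mean ± SD of more than three independent dose-response experiments.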

For series [2], the system named is HEK293. Description: Cytotoxicity against human HEK293 cells assessed as cell viability at 0.01 to 10 uM incubated for 4 hrs by CytoRed viability assay. It counts as cell-based. The note with it: hek293, 4 h, dose 0.01-10 µM. In short, it runs like this:
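CytoRed esterase-based viability read in the same wells as the 4 h HMGCR-dCat-ELuc stable HEK293 degradation assay, just before luciferase measurement.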

For series [3], the target named is T2, 3-hydroxy-3-methylglutaryl-coenzyme A reductase (Homo sapiens) (UniProt P04035).
T2 sequence (whole entry): T1 sequence (P04035 whole entry)
Description: Induction of degradation of Flag-tagged human HMGCR-dCat-ELuc membrane domain (1 to 499 residues) expressed in HEK293 cells assessed as reduction in HMGCR-dCat-Eluc protein level at 10 uM after 4 hrs by luciferase reporter assay. It counts as cell-based. In short, it runs like this: as §2

The target of series [4] is T2, 3-hydroxy-3-methylglutaryl-coenzyme A reductase (Homo sapiens). The description is as §1. It counts as cell-based. In short, it runs like this: as §2
Series [5] concerns HEK293. The series is described as follows: Cytotoxicity against human HEK293 cells assessed as reduction in cell viability at 10 uM incubated for 4 hrs by CytoRed viability assay. As to conditions: hek293, 4 h. It counts as cell-based. A digest of the protocol: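 HEK293 cells stably expressing HMGCR-dCat-ELuc (HMGCR residues 1-499 with FLAG tag and emerald luciferase) are grown in DMEM with 10% FBS and penicillin-streptomycin at 5% CO2. Cells are dosed for 4 h. CytoRed, which reads cellular esterase activity, is measured in the same wells just before the luciferase read. The vehicle is 0.1% DMSO.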

Series [6] addresses T2, 3-hydroxy-3-methylglutaryl-coenzyme A reductase (Homo sapiens). Description: Binding affinity to Flag-tagged human HMGCR-dCat-ELuc membrane domain (1 to 499 residues) transfected in HEK293 cell membrane co-transfected with p-CMV-Insig1-myc-FLAG at 20 uM preincubated for 30 mins followed by irradiation with UV light for 3 mins by immunoprecipitation analysis. It counts as cell membranes.

The target is the same in series [7]. Description: Binding affinity to Flag-tagged human HMGCR-dCat-ELuc membrane domain (1 to 499 residues) transfected in HEK293 cell membrane co-transfected with p-CMV-Insig1-myc-FLAG at 20 uM preincubated for 30 mins followed by irradiation with UV light for 3 mins in presence of 50 to 200 uM SRP3042 by immunoprecipitation analysis. It counts as cell membranes.

Series [8] has as its target T3, Insulin-induced gene 1 protein (Homo sapiens) (UniProt O15503).
T3 sequence (whole entry): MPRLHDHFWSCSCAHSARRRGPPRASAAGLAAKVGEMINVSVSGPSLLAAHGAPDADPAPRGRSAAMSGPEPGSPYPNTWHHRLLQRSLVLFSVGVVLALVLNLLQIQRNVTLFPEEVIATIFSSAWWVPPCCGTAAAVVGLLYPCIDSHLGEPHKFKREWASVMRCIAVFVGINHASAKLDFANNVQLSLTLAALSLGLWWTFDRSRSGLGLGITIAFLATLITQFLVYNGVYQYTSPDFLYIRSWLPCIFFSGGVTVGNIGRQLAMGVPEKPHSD
The series is described as follows: Binding affinity to FLAG/myc-tagged Insig1 transfected in HEK293 cell membrane co-transfected with Flag-tagged human HMGCR-dCat-Eluc membrane domain (1 to 499 residues) at 20 uM preincubated for 30 mins followed by irradiation with UV light for 3 mins by immunoprecipitation analysis. It counts as cell membranes.

Activity calls are given as the source filed them. No cut-off for these calls is given here.

For orientation: EC50 means the midpoint of the concentration-response curve. On to `CC(C)OP(=O)(OC(C)C)C(Cc1cc(N=[N+]=[N-])cc(C(C)(C)C)c1)P(=O)(OC(C)C)OC(C)C`, for which, in series [1] (read-out: EC50), the EC50 turned out to be 1660 nM. The Activity result in series [2] is listed as “Non-Toxic”.

As for `C#CCCOP(=O)(OC(C)C)C(Cc1cc(C(C)(C)C)nc(C(C)(C)C)c1)P(=O)(OC(C)C)OC(C)C` (stereo not drawn), the EC50 in series [1] (read-out: EC50) was 795 nM. Further, in series [2], the Activity result was “Non-Toxic”.

As for `C#Cc1cc(CC(P(=O)(OC(C)C)OC(C)C)P(=O)(OC(C)C)OC(C)C)cc(N=[N+]=[N-])c1`, the EC50 entry in series [1] (hek293) is listed as “Not Active”. For the same compound, the outcome in series [3] was inactive. Moreover, the Activity result in series [2] is recorded as “Non-Toxic”.

In the case of `CCOP(=O)(OCC)C(=Cc1ccc(O)c(C(C)(C)C)c1)P(=O)(OCC)OCC`, the EC50 entry in series [1] (hek293) is “Not Active”. In addition, the result in series [3] was inactive. In addition, the Activity result in series [2] was “Non-Toxic”.

As for `CC(C)OP(=O)(OC(C)C)C(Cc1cc(C(C)(C)C)nc(C(C)(C)C)c1)P(=O)(OC(C)C)OC(C)C`, the EC50 in series [1] (read-out: EC50) turned out to be 153 nM. Also, the figures for the Activity result in series [4] and in series [2] were “Dose-dependent effect” and “Non-Toxic”, respectively.

Turning to `C#CCOP(=O)(OC(C)C)C(Cc1cc(C(C)(C)C)nc(C(C)(C)C)c1)P(=O)(OC(C)C)OC(C)C` (stereo not drawn), the EC50 in series [1] (read-out: EC50) was found to be 633 nM. Further, in series [2], the Activity entry was “Non-Toxic”.

As for `C#Cc1cc(CC(P(=O)(OC(C)C)OC(C)C)P(=O)(OC(C)C)OC(C)C)cc(C(C)(C)C)c1`, the EC50 in series [1] (read-out: EC50) was found to be 3540 nM. Further, the Activity entry in series [2] is listed as “Non-Toxic”.

On to `CC(C)OP(=O)(OC(C)C)C(=Cc1cc(C(C)(C)C)c(O)c(C(C)(C)C)c1)P(=O)(OC(C)C)OC(C)C`, for which, in series [1] (read-out: EC50), the EC50 amounted to 1340 nM. Moreover, the Activity entry in series [5] is recorded as “Toxic”.

In the case of `CCOP(=O)(OCC)C(=Cc1cc(C(C)(C)C)cc(C(C)(C)C)c1)P(=O)(OCC)OCC`, the EC50 in series [1] (read-out: EC50) amounted to 1160 nM. Besides, in series [2], the Activity entry was “Non-Toxic”.

Turning to `C#CCCC1(CCOP(=O)(OC(C)C)C(Cc2cc(C(C)(C)C)nc(C(C)(C)C)c2)P(=O)(OC(C)C)OC(C)C)N=N1` (stereo not drawn), the outcome in series [6] was Active. In addition, the EC50 in series [1] (read-out: EC50) was found to be 417 nM. The Activity result is “Dose-dependent effect” in series [4] and “Non-Toxic” in series [2]. Moreover, the outcome in series [7] and in series [8] was inactive.

For the compound `CC(C)OP(=O)(OC(C)C)C(Cc1cc(C(C)(C)C)c(O)c(C(C)(C)C)c1)P(=O)(OC(C)C)OC(C)C` [APOMINE], the concentration giving a half-maximal response (EC50) in series [1] (read-out: EC50) amounted to 876 nM. In addition, the Activity entry in series [2] is reported as “Non-Toxic”.

On to `CC(C)OP(=O)(OC(C)C)C(Cc1cc(I)cc(C(C)(C)C)c1)P(=O)(OC(C)C)OC(C)C`, for which the EC50 in series [1] (read-out: EC50) is 1460 nM. Further, in series [2], the Activity result is on record as “Non-Toxic”.

On to `CC(C)OP(=O)(OC(C)C)C(Cc1cc(C(C)(C)C)cc(C(C)(C)C)c1)P(=O)(OC(C)C)OC(C)C`, for which, in series [1] (read-out: EC50), the EC50 stood at 317 nM. Also, the Activity entry in series [2] is listed as “Non-Toxic”.

Regarding `CCOP(=O)(OCC)C(=Cc1ccc(O)cc1)P(=O)(OCC)OCC`, the EC50 result in series [1] (hek293) is listed as “Not Active”. In series [3], the outcome was inactive. Further, in series [2], the Activity entry is “Non-Toxic”.

As to `CC(C)OP(=O)(O)C(Cc1cc(C(C)(C)C)nc(C(C)(C)C)c1)P(=O)(OC(C)C)OC(C)C` (stereo not drawn), in series [1] (hek293), the EC50 result is “Not Active”. Further, the outcome in series [3] was inactive. Besides, the Activity result in series [2] is on record as “Non-Toxic”.

For the compound `CCOP(=O)(OCC)C(Cc1cc(C(C)(C)C)c(O)c(C(C)(C)C)c1)P(=O)(OCC)OCC`, the EC50 in series [1] (read-out: EC50) is 2770 nM. Moreover, the Activity result in series [2] was “Non-Toxic”.

`CCOP(=O)(OCC)C(=Cc1cc(C(C)(C)C)c(O)c(C(C)(C)C)c1)P(=O)(OCC)OCC`: in series [1] (read-out: EC50), the EC50 is 1100 nM. For the same compound, in series [5], the Activity entry is listed as “Toxic”.

The record behind these values is ChEMBL document CHEMBL4725260, “Bisphosphonate esters interact with HMG-CoA reductase membrane domain to induce its degradation” (Bioorg Med Chem, 2020).
